ChEMBL document CHEMBL1144472, “Pyrogallol-based molecules as potent inhibitors of the antiapoptotic Bcl-2 proteins” (J Med Chem, 2007)
The source made the active and inactive calls. No cut-off for these calls is given here.

Columns and labels:
[1] = target: T1, Apoptosis regulator Bcl-2 (Homo sapiens, UniProt P10415); assay: Displacement of FAM-Bid BH3 peptide from human recombinant Bcl2 by FP-based binding assay
Outline: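 Competitive fluorescence-polarization binding assay with recombinant human Bcl-2 and a fluorescently tagged Bid BH3 peptide as tracer. Ki values were derived from the competitive binding curves.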

MDA-MB-231 [2] = assay: Induction of cell death in human MDA-MB-231 cells after 96 hrs by trypan blue exclusion assay; assay type: functional, cell-based
Outline: (§1)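 MDA-MB-231 breast cancer cells were exposed to the inhibitor for 96 hours across a dose series that included 10, 100 and 1000 nM. Viability was scored by trypan blue exclusion.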

[3] = target: T2, Induced myeloid leukemia cell differentiation protein Mcl-1 (Homo sapiens, UniProt Q07820); assay: Displacement of FAM-Bid BH3 peptide from human Mcl1 by FP-based binding assay
T2 sequence (Q07820 whole entry): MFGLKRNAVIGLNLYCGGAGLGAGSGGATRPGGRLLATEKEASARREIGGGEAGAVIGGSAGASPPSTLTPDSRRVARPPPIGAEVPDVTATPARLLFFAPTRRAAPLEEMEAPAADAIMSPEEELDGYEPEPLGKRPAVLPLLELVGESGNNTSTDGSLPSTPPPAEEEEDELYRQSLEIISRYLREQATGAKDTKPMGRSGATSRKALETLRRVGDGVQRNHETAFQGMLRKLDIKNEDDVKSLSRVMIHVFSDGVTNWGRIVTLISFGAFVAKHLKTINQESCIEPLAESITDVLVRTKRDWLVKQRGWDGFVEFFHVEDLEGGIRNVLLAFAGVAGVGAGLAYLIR

[4] = target: T2, Induced myeloid leukemia cell differentiation protein Mcl-1; assay: Displacement of biotinylated Bim BH3 peptide from recombinant His-tagged Mcl1 by ELISA assay
[5] = target: T1, Apoptosis regulator Bcl-2; assay: Displacement of biotinylated Bim BH3 peptide from recombinant His-tagged Bcl2 by ELISA assay
MDA-MB-231 [6] = assay: Induction of cell death in human MDA-MB-231 cells at 10 nM after 96 hrs by trypan blue exclusion assay; assay type: functional, cell-based; outline: as §1

T1 sequence (P10415 whole entry): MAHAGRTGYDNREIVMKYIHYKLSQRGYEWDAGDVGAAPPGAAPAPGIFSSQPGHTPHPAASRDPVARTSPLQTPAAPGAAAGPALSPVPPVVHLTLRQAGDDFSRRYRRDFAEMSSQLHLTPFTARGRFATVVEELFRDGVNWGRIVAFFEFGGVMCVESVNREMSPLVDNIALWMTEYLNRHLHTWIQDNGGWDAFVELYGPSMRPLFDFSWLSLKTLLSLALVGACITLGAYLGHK

Row | Structure (SMILES) | Ki [1] | Activity (MDA-MB-231 [2]) | Ki [3] | IC50 [4] | IC50 [5] | Activity (MDA-MB-231 [6])
1 | CC(C)c1cc(C(=O)Nc2ccccc2)c(O)c(O)c1O | 31900 nM | Dose-dependent effect |  |  |  | 
2 | CN(CCCc1ccccc1)S(=O)(=O)c1cc(C(=O)N2CCc3ccc(S(=O)(=O)NCCc4ccccc4)cc3C2)c(O)c(O)c1O | 110 nM | Dose-dependent effect | 150 nM | 39 nM | 330 nM | Active
3 | CC(C)c1cc(C(=O)N2CCc3ccccc3C2)c(O)c(O)c1O | 3100 nM | Dose-dependent effect |  |  | 38200 nM | 
4 | CC(C)c1cc(C(=O)N2CCc3ccc(S(=O)(=O)NCCc4ccccc4)cc3C2)c(O)c(O)c1O | 590 nM | Dose-dependent effect |  |  | 6600 nM | 
5 | CN(C)CC[C@H](CSc1ccccc1)Nc1ccc(S(=O)(=O)NC(=O)c2ccc(N3CCN(Cc4ccccc4-c4ccc(Cl)cc4)CC3)cc2)cc1[N+](=O)[O-] |  | Dose-dependent effect |  |  |  | 
